# NPY-Y2 antag: NPY-Y2 receptor antagonists, primary screen, cell-based. hit rate 0.99% among 140,000. NPY-Y2 expressing cells, antagonist mode. AID 793, 2007. inhibition, % at 2.7 µM. Neuropeptide Y receptor type 2 (Homo sapiens), P49146; in the data active = inhibition above about 17%;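 also: 0% = vehicle with agonist challenge and 100% = reference antagonist with challenge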
# NPY-Y2 PAM-ag: NPY-Y2 potentiators or agonists, primary screen, cell-based | Neuropeptide Y receptor type 2 (Homo sapiens), P49146 | cells expressing NPY-Y2, potentiator/agonist read-out | activation, % at 3.6 µM | hit rate 0.45% among 220,000 | AID 1359, 2008; in the data active = activation above about 27%;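 also: cells stimulated with NPY near EC25 plus isoproterenol at EC100; 0% = vehicle plus submaximal agonist and 100% = vehicle plus saturating agonist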
# NPY1 pot ag: NPY-Y1 receptor potentiators or agonists, primary screen, cell-based. activation, % at 3.6 µM. NPY-Y1 expressing cells, potentiator/agonist activation. hit rate 0.37% among 220,000. Neuropeptide Y receptor type 1 (Homo sapiens), P25929; in the data active = activation above about 33%, passing the limit was not always enough;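 also: cells stimulated with NPY at EC10 then isoproterenol at EC100; 0% = low agonist plus stimulus and 100% = saturating agonist plus stimulus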
# Target sequence (P25929 whole entry, looked up): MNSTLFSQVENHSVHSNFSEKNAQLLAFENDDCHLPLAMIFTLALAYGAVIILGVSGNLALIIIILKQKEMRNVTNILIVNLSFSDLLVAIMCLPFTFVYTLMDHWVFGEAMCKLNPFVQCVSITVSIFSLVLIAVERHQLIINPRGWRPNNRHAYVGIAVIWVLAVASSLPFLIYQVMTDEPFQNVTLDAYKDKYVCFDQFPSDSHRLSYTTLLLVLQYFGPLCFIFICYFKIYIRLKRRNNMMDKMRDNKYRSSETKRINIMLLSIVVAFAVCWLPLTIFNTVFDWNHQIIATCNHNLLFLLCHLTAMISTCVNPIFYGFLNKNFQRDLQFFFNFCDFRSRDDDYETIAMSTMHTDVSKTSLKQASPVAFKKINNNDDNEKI
# Calpain2 inh: inhibitors of pig calpain II, primary screen, biochemical, fluorogenic peptide substrate, 1536-well | purified calpain II, 30 min | inhibition, % at 16 µM | hit rate 0.37% among 220,000;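 active = inhibition above about 50%, limit read from the data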
# Tb hexokinase: Trypanosoma brucei hexokinase 1 inhibitors, primary screen, biochemical, G6PDH-coupled NADH absorbance, MLSCN library; hit rate 0.11% among 220,000; inhibition, % at 10 µM; hexokinase 1 [Trypanosoma brucei]; AID 1430, 2008; recombinant TbHK1, G6PDH-coupled NADH A340;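 active = inhibition of 50% or more in the single-dose primary screen; inactive = inhibition below 50%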
# NPY-Y1 antag: NPY-Y1 receptor antagonists, primary screen, cell-based; Neuropeptide Y receptor type 1 (Homo sapiens), P25929; HEK293-CNG Y1 cells, membrane potential fluorescence; NPY at EC95, then isoproterenol; inhibition, % at 3.6 µM; hit rate 1% among 200,000; AID 1040, 2008;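 active = inhibition above the campaign mean inhibition of all tested compounds plus 3 SD, cut at about 20% in these data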;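 also: 0% = DMSO wells given NPY plus isoproterenol and 100% = isoproterenol alone without NPY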
#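 Material: HEK293 cells with Y1 receptor plus CNG channel; times: compound incubation 1 h at room temperature, readout 45 min post-stimulation; signal: fluorescence, membrane potential probe; read-out basis: fluorescence ratio normalized to % inhibition between controls; benchmarks: full-block control isoproterenol-only wells, zero-block control NPY plus isoproterenol wells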
# * marks the source's active call; other numbers are inactive results; i = inactive; / = not tested or not shown. Shown are actives, neighbours in structure and some others; about 2.3% of the full set was active somewhere.
SMILES,NPY-Y2 antag,NPY-Y2 PAM-ag,NPY1 pot ag,Calpain2 inh,Tb hexokinase,NPY-Y1 antag
CCOc1ccccc1C(=O)N1c2ccccc2Sc2ccccc21,1,7,8,55*,-6,-1
CCOC(=O)C1CCCN(CC(O)COc2ccccc2C(C)=O)C1 (configuration not stated),2,37*,62*,-26,-8,-7
COc1ccc(OC)c(N(CC(=O)N2CCN(c3cc(Cl)ccc3C)CC2)S(C)(=O)=O)c1,6,-17,-17,57*,-16,2
CN1/C(=C\C(=O)C[n+]2ccc3ccccc3c2)C(C)(C)c2ccccc21,/,-11,14,6,-31,-4
O=C(NCc1ccco1)C(c1ccco1)N(Cc1cccs1)C(=O)Cn1nnc2ccccc21 (configuration not stated),3,4,-16,-9,6,1
O=C(c1ccco1)N1N=C(c2cccs2)CC1c1ccco1 (configuration not stated),/,-9,4,17,-20,4
CCC(C)(C(=O)NC1CCCCC1)N(C(=O)Cc1cccs1)c1ccccc1 (configuration not stated),17*,-8,-37,13,-3,34*
CCOC(=O)CSc1nc2ccc(NC(C)=O)cc2s1,-1,58*,72*,-40,3,-9
COc1ccccc1N1CCN(c2nc(C)nc3c2oc2ccccc23)CC1,20*,-21,-31,31,-26,32*
O=C(c1cc(COc2c(F)cccc2F)on1)N1CCC(c2ccccc2F)C1 (configuration not stated),/,-38,-15,28,-5,11
CCC/C=C(\CCC)C(NS(=O)(=O)c1cccc2cccnc12)c1ccc(C(=O)OC)cc1 (configuration not stated),4,6,-34,4,7,-1
COc1ccc(Cc2nnc(NC(=O)CSc3ccc(C)cc3)s2)cc1OC,9,-20,-10,14,6,22*
CC1CCN(c2ccccc2NC(=S)NC(=O)c2ccco2)CC1,12,-25,-48,/,1,35*
Clc1ccc(-n2c(SC/C=C/c3ccccc3)nnc2-c2cccnc2)cc1,30*,-17,-43,13,-4,23*
COc1ccc(-c2noc(C(=O)NCc3ccccc3Cl)n2)cc1OC,/,-6,-10,-13,1,25*
Cc1cc(NC(=O)CCC2CCCCC2)no1,2,14,10,-9,0,-1
COC(=O)C1=C(NC(=O)c2cccs2)CCS1,-1,-6,0,-12,66*,0
COc1cc(/C=N/Nc2nc(=O)[nH]nc2C)cc([N+](=O)[O-])c1O,/,12,1,7,-57,/
CC(=O)Nc1ccc(Nc2ccc3c4c(cc(=O)n3C)-c3ccccc3C(=O)c24)cc1,/,6,7,-56,-10,-1
COc1ccc(N2C(=O)N(Cc3cccc(F)c3)c3ccccc3S2(=O)=O)cc1,/,4,3,63*,6,-7
CCCCN(C)C(=S)Nc1ccsc1C(=O)OC,/,-9,-21,13,3,11
CC(=O)Nc1ccc(S(=O)(=O)NC2=C(N3CCN(Cc4ccccc4)CC3)C(=O)c3ccccc3C2=O)cc1,-7,4,5,-202,-23,-12
O=C(CCC1CCCCC1)Nc1c2c(nn1-c1ccc(F)cc1)CS(=O)(=O)C2,30*,-10,-42,-19,3,57*
CN(CCc1ccccn1)C(=S)NC(=O)c1ccco1,/,1,0,52*,-3,5
O=C1NC(c2cccc([N+](=O)[O-])c2)Oc2ccccc21 (configuration not stated),/,3,-13,-64,-6,1
COc1ccc(CCNC(=O)COC(=O)/C=C/c2cccs2)cc1,/,-9,-1,-6,-8,11
